In ChEMBL document CHEMBL5120858, “Structure-activity relationship and antitumor activity of 1,4-pyrazine-containing inhibitors of histone acetyltransferases P300/CBP” (Eur J Med Chem, 2022):
Calls of active or inactive are those of the source. No cut-off for these calls is given here.

Legend:
[1] = molecular target: T1, Histone acetyltransferase p300 (Homo sapiens, UniProt Q09472); assay: Inhibition of human p300 HAT domain (1195 to 1673 residues) at 10 uM using histone H3 peptide and acetyl-coA as substrates preincubated for 10 mins followed by substrate addition and measured after 30 mins by beckman scintillation counting analysis relative to control; conditions: time 40.0 min
Procedure, shortened: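 Single-concentration screen at 10 μM in the radiometric p300 HAT domain assay: enzyme 10 nM, pH 7.0 phosphate/Brij-35, 10 min preincubation, then H3(1-21) peptide 20 μM plus ³H/unlabelled Ac-CoA (20 μM total), 30 min at 25 °C. Filter-bound ³H-acetylated peptide was counted, and the value is given as % inhibition.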

[2] = molecular target: T1, Histone acetyltransferase p300; assay: Inhibition of human p300 HAT domain (1195 to 1673 residues) using histone H3 peptide and acetyl-coA as substrates preincubated for 10 mins followed by substrate addition and measured after 30 mins by beckman scintillation counting analysis
Procedure, shortened: (§1)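 Radiometric HAT assay. Enzyme at 10 nM was preincubated with graded compound for 10 min at 25 °C in 50 mM phosphate pH 7.0 with 0.01% Brij-35. Reaction started with H3 (1-21) peptide (20 μM) plus Ac-CoA (1 μM ³H-Ac-CoA + 19 μM unlabelled) and run 30 min at 25 °C. Stopped with formic acid, spotted on P81 paper, washed with NaHCO₃ and scintillation counted. IC₅₀ from sigmoidal fit, mean of ≥3 experiments.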

[3] = molecular target: T1, Histone acetyltransferase p300; assay: Inhibition of biotinylated histone H4 peptide binding to His-tagged human p300 HAT domain (1195 to 1673 residues) assessed as reduction in alpha signal incubated for 1 hr by amplified luminescent proximity homogeneous assay
Procedure, shortened: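 AlphaScreen binding assay in PBS with 0.5% BSA: His6-tagged p300 HAT (125 nM) on nickel chelate acceptor beads and biotinylated H4 peptide (30 nM) on streptavidin donor beads, with a dilution series of compound. After 1 h, signal was read with excitation at 680 nm and emission at 570 nm, and IC50 came from a sigmoidal dose-response fit.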

MOLM-13 [4] = assay: Antiproliferative activity against human MOLM-13 cells assessed as reduction in cell growth incubated for 5 days by XTT assay; type: functional, cell-based; conditions: MOLM-13, 120 h
Procedure, shortened: (§2)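 Blood cancer cells were plated at 10⁶ per well in RPMI-1640 with 20% FBS and penicillin/streptomycin and grown with increasing compound concentrations at 37 °C, 5% CO₂. Viability was measured by XTT, and EC50 was calculated from dose-response curves.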

RPMI-8226 [5] = assay: Antiproliferative activity against human RPMI-8226 cells assessed as reduction in cell growth incubated for 5 days by XTT assay; type: functional, cell-based; conditions: RPMI-8226, 120 h; procedure, shortened: as §2
PC-3 [6] = assay: Antiproliferative activity against human PC-3 cells assessed as reduction in cell growth incubated for 5 days by XTT assay; type: functional, cell-based; conditions: PC-3, 120 h
MV4-11 = assay: Antiproliferative activity against human MV4-11 cells assessed as reduction in cell growth incubated for 5 days by XTT assay; type: functional, cell-based; conditions: MV4-11, 120 h; procedure, shortened: as §2
MCF7 = assay: Antiproliferative activity against human MCF7 cells assessed as reduction in cell growth incubated for 5 days by XTT assay; type: functional, cell-based; conditions: MCF7, 120 h
Procedure, shortened: (§3)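 Solid tumour cells were seeded at 10⁵ per well in DMEM with 10% FBS and penicillin/streptomycin and allowed to attach overnight. They were then exposed to increasing compound concentrations for 5 days. Viability was read by XTT, and EC50 came from dose-response curves.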

LNCaP [7] = assay: Antiproliferative activity against human LNCaP cells assessed as reduction in cell growth incubated for 5 days by XTT assay; type: functional, cell-based; conditions: 120 h; procedure, shortened: as §3
PANC-1 = assay: Antiproliferative activity against human PANC-1 cells assessed as reduction in cell growth incubated for 5 days by XTT assay; type: functional, cell-based; conditions: PANC-1, 120 h; procedure, shortened: as §3
[8] = Antiproliferative activity against human MDA-Panc-28 cells assessed as reduction in cell growth incubated for 5 days by XTT assay; type: functional, cell-based; conditions: MDA-Panc-28, 120 h; procedure, shortened: as §3
MDA-MB-231 [9] = assay: Antiproliferative activity against human MDA-MB-231 cells assessed as reduction in cell growth incubated for 5 days by XTT assay; type: functional, cell-based; conditions: MDA-MB-231, 120 h
PC-3 [10] = assay: Antiproliferative activity against human PC-3 cells assessed as reduction in cell growth incubated for 3 to 5 days by CellTiter-Glo luminescent cell viability assay; type: functional, cell-based
MDA-MB-231 [11] = assay: Antiproliferative activity against human MDA-MB-231 cells assessed as reduction in cell growth incubated for 3 to 5 days by CellTiter-Glo luminescent cell viability assay; type: functional, cell-based
RPMI-8226 [12] = assay: Antiproliferative activity against human RPMI-8226 cells assessed as reduction in cell growth incubated for 3 to 5 days by CellTiter-Glo luminescent cell viability assay; type: functional, cell-based
MOLM-13 [13] = assay: Antiproliferative activity against human MOLM-13 cells assessed as reduction in cell growth incubated for 3 to 5 days by CellTiter-Glo luminescent cell viability assay; type: functional, cell-based
LNCaP [14] = assay: Antiproliferative activity against human LNCaP cells assessed as reduction in cell growth incubated for 3 to 5 days by CellTiter-Glo luminescent cell viability assay; type: functional, cell-based
Kasumi 1 [15] = assay: Inhibition of histone H3 acetylation at lysine 27 residue in human Kasumi 1 cells incubated for 12 hrs by Western blot analysis; type: functional, cell-based; conditions: dose 5-10 µM, DDE = dose-dependent effect
Procedure, shortened: (§4)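 Kasumi-1 cells (10⁶ per well) exposed to a range of compound concentrations for 12 h. Total histones extracted and 2 μg protein resolved by SDS-PAGE, then transferred to PVDF. Blots probed with antibodies to H3K9Ac, H3K18Ac, H3K27Ac and total H3, with anti-rabbit IgG secondary.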

Kasumi 1 [16] = assay: Inhibition of histone H3 acetylation at lysine 9 residue in human Kasumi 1 cells incubated for 12 hrs by Western blot analysis; type: functional, cell-based; conditions: dose 5-10 µM, DDE = dose-dependent effect; procedure, shortened: as §4
Kasumi 1 [17] = assay: Inhibition of histone H3 acetylation at lysine 9 residue in human Kasumi 1 cells at 5 to 10 uM incubated for 12 hrs by Western blot analysis; type: functional, cell-based; conditions: dose 5-10 µM
Procedure, shortened: (§5)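 Kasumi-1 leukemia cells (10⁶ per well) were treated 12 h with a range of compound concentrations. Total histones were extracted, and 2 μg was resolved by SDS-PAGE and transferred to PVDF. Blots were probed for H3K9ac, H3K18ac, H3K27ac and total H3, with anti-rabbit IgG secondary.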

CREB-binding protein = CREB-binding protein (Homo sapiens, UniProt Q92793); assay: Inhibition of human CBP-HAT domain using histone H3 peptide and acetyl-coA as substrates preincubated for 10 mins followed by substrate addition and measured after 30 mins by beckman scintillation counting analysis; procedure, shortened: as §1
[18] = molecular target: Histone acetyltransferase KAT2B (Homo sapiens, UniProt Q92831); assay: Inhibition of human PCAF using histone H3 peptide and acetyl-coA as substrates preincubated for 10 mins followed by substrate addition and measured after 30 mins by beckman scintillation counting analysis; procedure, shortened: as §1
Kasumi 1 [19] = assay: Inhibition of histone H3 acetylation at lysine 18 residue in human Kasumi 1 cells incubated for 12 hrs by Western blot analysis; type: functional, cell-based; conditions: dose 5-10 µM, DDE = dose-dependent effect; procedure, shortened: as §5
[20] = molecular target: Histone acetyltransferase KAT6A (Homo sapiens, UniProt Q92794); assay: Inhibition of human Myst3 using histone H3 peptide and acetyl-coA as substrates preincubated for 10 mins followed by substrate addition and measured after 30 mins by beckman scintillation counting analysis; procedure, shortened: as §1
Kasumi 1 [21] = assay: Inhibition of histone H3 acetylation at lysine 27 residue in human Kasumi 1 cells at 5 to 10 uM incubated for 12 hrs by Western blot analysis; type: functional, cell-based; conditions: dose 5-10 µM; procedure, shortened: as §5

T1 sequence (Q09472 whole entry, the tested form may be a part): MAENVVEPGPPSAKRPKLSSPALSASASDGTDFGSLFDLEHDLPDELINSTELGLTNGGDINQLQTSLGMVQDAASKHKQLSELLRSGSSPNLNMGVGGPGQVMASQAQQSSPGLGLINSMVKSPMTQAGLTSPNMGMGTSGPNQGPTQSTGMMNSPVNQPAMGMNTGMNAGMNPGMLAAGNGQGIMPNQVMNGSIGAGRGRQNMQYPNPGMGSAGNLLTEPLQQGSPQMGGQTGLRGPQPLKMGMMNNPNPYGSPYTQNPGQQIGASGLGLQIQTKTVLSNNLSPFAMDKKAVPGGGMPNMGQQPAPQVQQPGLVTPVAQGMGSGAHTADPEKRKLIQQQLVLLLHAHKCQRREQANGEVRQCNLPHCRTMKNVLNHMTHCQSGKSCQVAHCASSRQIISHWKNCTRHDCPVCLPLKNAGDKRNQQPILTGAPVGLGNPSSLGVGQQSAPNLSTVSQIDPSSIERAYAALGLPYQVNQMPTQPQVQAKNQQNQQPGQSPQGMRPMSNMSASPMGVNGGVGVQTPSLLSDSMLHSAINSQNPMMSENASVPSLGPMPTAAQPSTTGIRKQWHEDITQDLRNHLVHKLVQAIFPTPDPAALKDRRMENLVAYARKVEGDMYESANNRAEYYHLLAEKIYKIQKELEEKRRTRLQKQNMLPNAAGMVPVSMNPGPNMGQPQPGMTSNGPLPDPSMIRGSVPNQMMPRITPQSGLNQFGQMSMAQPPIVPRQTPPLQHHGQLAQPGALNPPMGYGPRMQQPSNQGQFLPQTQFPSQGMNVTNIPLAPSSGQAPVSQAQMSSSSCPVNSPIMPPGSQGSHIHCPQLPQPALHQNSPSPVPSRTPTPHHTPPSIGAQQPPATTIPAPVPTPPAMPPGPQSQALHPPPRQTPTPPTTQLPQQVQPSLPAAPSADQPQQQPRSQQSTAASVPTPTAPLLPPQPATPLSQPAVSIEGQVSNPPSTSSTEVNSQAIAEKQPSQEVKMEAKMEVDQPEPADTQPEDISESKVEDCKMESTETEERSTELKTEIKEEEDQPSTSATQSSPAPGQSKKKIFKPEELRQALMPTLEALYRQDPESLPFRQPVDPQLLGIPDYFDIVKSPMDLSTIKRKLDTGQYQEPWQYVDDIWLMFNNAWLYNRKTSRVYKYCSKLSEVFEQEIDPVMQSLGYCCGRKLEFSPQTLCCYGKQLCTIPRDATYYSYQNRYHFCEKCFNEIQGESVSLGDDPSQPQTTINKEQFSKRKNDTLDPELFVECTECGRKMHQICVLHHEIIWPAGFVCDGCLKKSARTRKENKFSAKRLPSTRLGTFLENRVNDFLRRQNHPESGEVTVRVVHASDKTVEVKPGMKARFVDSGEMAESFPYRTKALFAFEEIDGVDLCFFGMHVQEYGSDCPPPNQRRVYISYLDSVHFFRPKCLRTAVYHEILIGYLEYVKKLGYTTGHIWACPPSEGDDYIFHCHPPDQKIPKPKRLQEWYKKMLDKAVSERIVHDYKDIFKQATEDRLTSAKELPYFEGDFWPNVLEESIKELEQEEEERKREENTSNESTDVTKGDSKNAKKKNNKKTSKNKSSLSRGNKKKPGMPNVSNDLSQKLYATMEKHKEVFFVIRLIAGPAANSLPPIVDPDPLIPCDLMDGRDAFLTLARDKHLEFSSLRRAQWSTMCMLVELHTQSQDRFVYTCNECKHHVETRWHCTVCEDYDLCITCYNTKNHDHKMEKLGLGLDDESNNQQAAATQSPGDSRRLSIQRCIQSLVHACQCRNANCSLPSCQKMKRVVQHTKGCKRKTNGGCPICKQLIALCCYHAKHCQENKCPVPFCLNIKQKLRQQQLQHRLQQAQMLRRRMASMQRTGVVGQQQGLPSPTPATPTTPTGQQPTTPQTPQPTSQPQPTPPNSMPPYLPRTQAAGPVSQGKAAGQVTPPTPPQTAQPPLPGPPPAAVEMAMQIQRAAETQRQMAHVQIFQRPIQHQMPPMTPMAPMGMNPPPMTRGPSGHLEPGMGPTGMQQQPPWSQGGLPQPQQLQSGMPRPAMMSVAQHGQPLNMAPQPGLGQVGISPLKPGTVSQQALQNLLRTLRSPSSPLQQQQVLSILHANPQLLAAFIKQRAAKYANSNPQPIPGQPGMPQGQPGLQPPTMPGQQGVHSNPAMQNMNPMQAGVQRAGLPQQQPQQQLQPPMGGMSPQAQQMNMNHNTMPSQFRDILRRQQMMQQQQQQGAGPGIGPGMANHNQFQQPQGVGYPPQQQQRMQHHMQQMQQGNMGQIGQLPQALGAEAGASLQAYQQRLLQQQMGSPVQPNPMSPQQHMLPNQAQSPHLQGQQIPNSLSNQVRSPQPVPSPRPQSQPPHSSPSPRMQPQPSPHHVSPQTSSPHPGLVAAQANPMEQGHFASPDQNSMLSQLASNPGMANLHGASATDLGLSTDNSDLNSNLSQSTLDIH
Sequence of Histone acetyltransferase KAT6A (Q92794 whole entry): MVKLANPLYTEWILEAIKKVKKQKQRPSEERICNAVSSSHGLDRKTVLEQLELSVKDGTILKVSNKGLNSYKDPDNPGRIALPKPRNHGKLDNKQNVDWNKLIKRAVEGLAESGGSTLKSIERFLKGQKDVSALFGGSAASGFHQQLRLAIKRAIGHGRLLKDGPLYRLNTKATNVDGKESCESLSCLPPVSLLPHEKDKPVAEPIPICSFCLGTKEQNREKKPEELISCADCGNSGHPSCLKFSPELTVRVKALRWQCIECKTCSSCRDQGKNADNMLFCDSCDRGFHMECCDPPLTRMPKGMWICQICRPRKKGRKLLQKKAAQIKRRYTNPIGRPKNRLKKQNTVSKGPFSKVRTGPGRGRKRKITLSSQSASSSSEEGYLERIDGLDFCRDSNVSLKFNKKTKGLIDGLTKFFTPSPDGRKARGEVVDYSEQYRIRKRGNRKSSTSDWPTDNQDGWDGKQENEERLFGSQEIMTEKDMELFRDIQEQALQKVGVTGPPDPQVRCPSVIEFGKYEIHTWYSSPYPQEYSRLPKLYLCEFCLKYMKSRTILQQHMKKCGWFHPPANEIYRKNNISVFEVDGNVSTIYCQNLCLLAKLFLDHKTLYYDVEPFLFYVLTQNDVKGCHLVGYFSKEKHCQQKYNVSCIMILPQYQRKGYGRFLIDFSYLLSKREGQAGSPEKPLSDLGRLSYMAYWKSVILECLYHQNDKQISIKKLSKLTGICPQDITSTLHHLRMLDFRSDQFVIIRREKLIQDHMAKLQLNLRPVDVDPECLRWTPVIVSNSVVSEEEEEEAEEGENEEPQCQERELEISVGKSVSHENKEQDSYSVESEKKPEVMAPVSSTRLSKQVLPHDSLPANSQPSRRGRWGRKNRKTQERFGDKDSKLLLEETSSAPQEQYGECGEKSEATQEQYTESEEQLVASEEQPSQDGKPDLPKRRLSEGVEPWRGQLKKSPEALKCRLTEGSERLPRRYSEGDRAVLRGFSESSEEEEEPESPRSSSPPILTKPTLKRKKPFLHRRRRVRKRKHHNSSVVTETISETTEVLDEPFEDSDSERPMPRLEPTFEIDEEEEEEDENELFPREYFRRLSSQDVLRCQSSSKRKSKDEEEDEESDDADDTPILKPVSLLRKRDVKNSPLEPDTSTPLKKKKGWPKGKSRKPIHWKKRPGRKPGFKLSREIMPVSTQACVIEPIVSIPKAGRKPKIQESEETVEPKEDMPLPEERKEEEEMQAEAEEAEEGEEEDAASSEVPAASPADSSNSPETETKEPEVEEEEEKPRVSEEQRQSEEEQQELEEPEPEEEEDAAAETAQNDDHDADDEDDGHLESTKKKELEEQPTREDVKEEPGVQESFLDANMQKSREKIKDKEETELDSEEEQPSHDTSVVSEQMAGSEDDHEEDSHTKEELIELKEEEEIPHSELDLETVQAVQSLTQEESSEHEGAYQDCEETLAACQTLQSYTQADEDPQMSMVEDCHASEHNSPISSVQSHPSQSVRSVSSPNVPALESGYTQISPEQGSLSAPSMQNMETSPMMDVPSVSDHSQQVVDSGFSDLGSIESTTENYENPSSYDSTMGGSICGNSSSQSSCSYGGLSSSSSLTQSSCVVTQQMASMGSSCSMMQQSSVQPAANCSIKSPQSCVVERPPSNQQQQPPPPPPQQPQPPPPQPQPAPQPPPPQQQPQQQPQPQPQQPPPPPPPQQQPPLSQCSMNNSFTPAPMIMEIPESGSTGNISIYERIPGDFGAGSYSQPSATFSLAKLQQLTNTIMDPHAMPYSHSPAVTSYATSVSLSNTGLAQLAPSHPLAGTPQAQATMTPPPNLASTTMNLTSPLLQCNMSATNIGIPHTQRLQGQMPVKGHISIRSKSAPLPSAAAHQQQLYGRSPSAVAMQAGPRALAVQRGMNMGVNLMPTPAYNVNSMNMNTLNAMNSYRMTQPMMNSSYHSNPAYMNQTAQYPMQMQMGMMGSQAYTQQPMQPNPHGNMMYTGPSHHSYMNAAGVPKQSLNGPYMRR

SMILES | inhibition [1] | IC50 [2] | also measured
CN(C)CCCOc1cnc(-c2ccc(Br)cc2)c(-c2ccc(Br)cc2)n1 | 4.8% | > 10 µM | 
Brc1ccc(-c2ncc(OCC3CCNCC3)nc2-c2ccc(Br)cc2)cc1 | 72.5% | 5.7 µM | IC50 [3]: 27 µM
CCc1ccc(-c2ncc(OCC3CCNCC3)nc2-c2ccc(CC)cc2)cc1 | 55% | 10 µM | 
NCCCOc1cnc(-c2ccc(Br)cc2)c(-c2ccc(Br)cc2)n1 |  | > 10 µM | EC50 (MOLM-13 [4]): > 20 µM; EC50 (RPMI-8226 [5]): > 20 µM; EC50 (PC-3 [6]): > 20 µM; EC50 (MV4-11): > 20 µM; EC50 (MCF7): > 20 µM; EC50 (LNCaP [7]): > 20 µM; EC50 (PANC-1): > 20 µM; EC50 [8]: > 20 µM; EC50 (MDA-MB-231 [9]): > 20 µM
CNC(=O)Nc1ccc2c(c1)CC[C@@]21OC(=O)N(CC(=O)N(Cc2ccc(F)cc2)[C@@H](C)C(F)(F)F)C1=O (single isomer, unassigned) [A-485] |  |  | EC50 (PC-3 [10]): 2.1 µM; EC50 (MDA-MB-231 [11]): > 10 µM; EC50 (RPMI-8226 [12]): 0.16 µM; EC50 (MOLM-13 [13]): 0.35 µM; EC50 (LNCaP [14]): 0.26 µM
FC(F)(F)c1ccc(-c2ncc(OCC3CCNCC3)nc2-c2ccc(C(F)(F)F)cc2)cc1 | 34% | > 10 µM | 
COc1ccc(-c2ncc(OCC3CCNCC3)nc2-c2ccc(OC)cc2)cc1 | 38% | > 10 µM | 
c1cc(-c2ccc(-c3ncc(OCC4CCNCC4)nc3-c3ccc(-c4ccncc4)cc3)cc2)ccn1 | 39% | > 10 µM | 
CNCCCCOc1cnc(-c2ccc(Br)cc2)c(-c2ccc(Br)cc2)n1 |  | > 10 µM | 
O=C(O)c1cnc(-c2ccc(Br)cc2)c(-c2ccc(Br)cc2)n1 | 30% | > 10 µM | 
Brc1ccc(-c2ncc(OCC3CCNCC3)nc2-c2ccc(Br)c(Br)c2)cc1Br | 50% |  | 
c1ccc(-c2cc(OCC3CCNCC3)cnc2-c2ccccc2)cc1 |  | 46.3 µM | 
CNCCOc1cnc(-c2ccc(Br)cc2)c(-c2ccc(Br)cc2)n1 | 19.6% | > 10 µM | 
N#Cc1ccc(-c2nc(OCC3CCNCC3)cnc2-c2ccc(Br)cc2)cc1 | 21% | > 10 µM | 
NCCCCOc1cnc(-c2ccc(Br)cc2)c(-c2ccc(Br)cc2)n1 |  | > 10 µM | 
c1ccc(-c2ccc(-c3ncc(OCC4CCNCC4)nc3-c3ccc(-c4ccccn4)cc3)cc2)nc1 | 37% | > 10 µM | 

SMILES | inhibition [1] | IC50 [2] | also measured
Brc1cccc(-c2ncc(OCC3CCNCC3)nc2-c2cccc(Br)c2)c1 |  | 9.9 µM | 
N#Cc1ccc(-c2ncc(OCC3CCNCC3)nc2-c2ccc(Br)cc2)cc1 | 0% | > 10 µM | 
CC(=O)NCCOc1cnc(-c2ccc(Br)cc2)c(-c2ccc(Br)cc2)n1 | 0% | > 10 µM | 
OCc1ccc(-c2ncc(OCC3CCNCC3)nc2-c2ccc(CO)cc2)cc1 | 48.2% | 10 µM | 
Ic1ccc(-c2ncc(OCC3CCNCC3)nc2-c2ccc(I)cc2)cc1 |  | 7.8 µM | 
CC(C)(C)c1ccc(-c2ncc(OCC3CCNCC3)nc2-c2ccc(C(C)(C)C)cc2)cc1 |  | 17.6 µM | 
NCc1ccc(-c2ncc(OCC3CCNCC3)nc2-c2ccc(CN)cc2)cc1 |  | 2.8 µM | inhibition (Kasumi 1 [15]): Dde; inhibition (Kasumi 1 [16]): Dde
c1cc(-c2ccc(-c3ncc(OCC4CCNCC4)nc3-c3ccc(-c4ccoc4)cc3)cc2)co1 |  | 1.4 µM | EC50 (MOLM-13 [4]): 3.6 µM; EC50 (RPMI-8226 [5]): 6.4 µM; inhibition (Kasumi 1 [17]): Active; EC50 (MV4-11): 8.7 µM; EC50 (MCF7): 5.3 µM; IC50 (CREB-binding protein): 2.2 µM; IC50 [3]: 7.2 µM; IC50 [18]: > 100 µM; EC50 (PANC-1): 1.2 µM; inhibition (Kasumi 1 [19]): Dde; IC50 [20]: > 100 µM; inhibition (Kasumi 1 [21]): Active; EC50 [8]: 4.3 µM
NCCOc1cnc(-c2ccc(Br)cc2)c(-c2ccc(Br)cc2)n1 | 5.4% | > 10 µM | 
Brc1ccc(-c2ncc(OCC3CCNC3)nc2-c2ccc(Br)cc2)cc1 (stereo unspecified) |  | > 10 µM | 
N#Cc1ccc(-c2ncc(OCC3CCNCC3)nc2-c2ccc(C#N)cc2)cc1 | 0% | > 10 µM | 
Fc1cc(-c2ncc(OCC3CCNCC3)nc2-c2ccc(Br)c(F)c2)ccc1Br |  | 11.8 µM | 
CN(C)Cc1ccc(-c2ncc(OCC3CCNCC3)nc2-c2ccc(CN(C)C)cc2)cc1 |  | > 10 µM | 
Nc1ccc(-c2ccc(-c3ncc(OCC4CCNCC4)nc3-c3ccc(-c4ccc(N)cc4)cc3)cc2)cc1 |  | 2.3 µM | 
Clc1ccc(-c2ncc(OCC3CCNCC3)nc2-c2ccc(Cl)cc2)cc1 |  | > 10 µM | 
Cc1ccc(-c2ncc(OCC3CCNCC3)cc2-c2ccc(CO)cc2)cc1 |  | 62.6 µM | 
